What all share (assay type): functional
For assay [1], the system named is Rattus norvegicus. As to the kind of experiment: Effect on level of total cholesterol (relative to untreated control) in cholesterol fed-male rats at 80 mg/kg/day. The method in brief:
(§1)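 Male Sprague–Dawley rats (groups of six) fed a cholic acid- and cholesterol-supplemented diet; compound mixed into the diet, given ad libitum for eight days. Lipoproteins were separated by ultracentrifugation, and cholesterol was measured by an enzymatic colorimetric method. Results are % change versus untreated controls, with significance at p < 0.05.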

In assay [2] the test system is Rattus norvegicus. As to the kind of experiment: Effect on level of apolipoprotein (Apo) AI (relative to untreated control) in cholesterol fed-male rats at 80 mg/kg/day. The method in brief:
(§2)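 Six male Sprague–Dawley rats per group, fed a cholic acid/cholesterol-supplemented diet, received compound in the diet ad libitum for eight days. Serum Apo A–I was measured by SDS-PAGE or by rat competition ELISA and reported as % change versus untreated controls (p < 0.05). Gemfibrozil was the internal positive control in each study.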

The subject of assay [3] is Rattus norvegicus. As to the kind of experiment: Effect on level of triglyceride in (relative to untreated control) in cholesterol fed-male rats at 80 mg/kg/day. Summed up:
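Compound given in diet ad libitum for eight days to groups of six male Sprague–Dawley rats on a cholic acid and cholesterol-supplemented diet. Serum triglycerides expressed as % change relative to untreated controls, with significance at p < 0.05. Gemfibrozil served as internal positive control within each study.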

The subject of assay [4] is Rattus norvegicus. As to the kind of experiment: Effect on level of high density lipoprotein cholesterol (relative to untreated control) in cholesterol fed-male rats at 80 mg/kg/day. The method in brief:
as §1

In assay [5] the test system is Rattus norvegicus. The assay can be described thus: Effect on change in body weight gain (relative to untreated control) in cholesterol fed-male rats at 80 mg/kg/day. Summed up:
(§3)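 Male Sprague–Dawley rats, six per group, on a cholic acid- and cholesterol-supplemented diet. Compounds were mixed into the diet and given ad libitum for eight days. Change in body weight gain is expressed as a percentage of untreated controls. Significance was set at p < 0.05 versus untreated controls.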

Assay [6] has as its system Rattus norvegicus. The assay can be described thus: Effect on change in body weight gain (relative to untreated control) in cholesterol fed-male rats at 40 mg/kg/day. Summed up: as §3
Assay [7] relates to Rattus norvegicus. As to the kind of experiment: Effect on level of total cholesterol (relative to untreated control) in cholesterol fed-male rats at 40 mg/kg/day. Summed up:
as §1

For assay [8], the system named is Rattus norvegicus. As to the kind of experiment: Effect on level of triglyceride in (relative to untreated control) in cholesterol fed-male rats at 40 mg/kg/day. The method in brief: (§4)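 Serum triglycerides were measured in groups of six male Sprague–Dawley rats on a cholic acid/cholesterol-supplemented diet. Compound was dosed in the diet, ad libitum, for eight days. Results are % change relative to untreated controls, with significance at p < 0.05.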

In assay [9] the test system is Rattus norvegicus. The assay can be described thus: Effect on level of high density lipoprotein cholesterol (relative to untreated control) in cholesterol fed-male rats at 40 mg/kg/day. The method in brief: (§5)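 Cholic acid/cholesterol-fed male Sprague–Dawley rats (n = 6 per group) were dosed via diet ad libitum for eight days. Lipoproteins were separated by ultracentrifugation and HDL cholesterol was quantified by an enzymatic colorimetric method. Values are % change relative to untreated controls, with significance at p < 0.05. Gemfibrozil was the internal positive control.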

Assay [10] has as its system Rattus norvegicus. The assay can be described thus: Effect on level of apolipoprotein (Apo) AI (relative to untreated control) in cholesterol fed-male rats at 40 mg/kg/day. Summed up: as §2
The test system of assay [11] is Rattus norvegicus. The assay can be described thus: Effect on level of total cholesterol (relative to untreated control) in cholesterol fed-male rats at 36 mg/kg/day. The method in brief:
as §1

In assay [12] the test system is Rattus norvegicus. As to the kind of experiment: Effect on level of apolipoprotein (Apo) AI (relative to untreated control) in cholesterol fed-male rats at 36 mg/kg/day. Summed up: as §2
The subject of assay [13] is Rattus norvegicus. As to the kind of experiment: Effect on level of triglyceride in (relative to untreated control) in cholesterol fed-male rats at 36 mg/kg/day. Summed up: as §4
In assay [14] the test system is Rattus norvegicus. As to the kind of experiment: Effect on change in body weight gain (relative to untreated control) in cholesterol fed-male rats at 36 mg/kg/day. Summed up: as §3
The subject of assay [15] is Rattus norvegicus. The assay can be described thus: Effect on level of high density lipoprotein cholesterol (relative to untreated control) in cholesterol fed-male rats at 36 mg/kg/day. Summed up: as §5
Assay [16] deals with Rattus norvegicus. The assay can be described thus: Effect on level of triglyceride in (relative to untreated control) in cholesterol fed-male rats at 74 mg/kg/day. Summed up: as §4
For assay [17], the system named is Rattus norvegicus. The assay can be described thus: Effect on change in body weight gain (relative to untreated control) in cholesterol fed-male rats at 74 mg/kg/day. Summed up: as §3
The test system of assay [18] is Rattus norvegicus. As to the kind of experiment: Effect on level of apolipoprotein (Apo) AI (relative to untreated control) in cholesterol fed-male rats at 74 mg/kg/day. The method in brief: as §2
Assay [19] relates to Rattus norvegicus. As to the kind of experiment: Effect on level of high density lipoprotein cholesterol (relative to untreated control) in cholesterol fed-male rats at 74 mg/kg/day. The method in brief: as §1
Assay [20] relates to Rattus norvegicus. As to the kind of experiment: Effect on level of total cholesterol (relative to untreated control) in cholesterol fed-male rats at 74 mg/kg/day. The method in brief: as §1
Assay [21] concerns Rattus norvegicus. The assay can be described thus: Effect on change in body weight gain (relative to untreated control) in cholesterol fed-male rats at 75 mg/kg/day. The method in brief: as §3
For assay [22], the system named is Rattus norvegicus. As to the kind of experiment: Effect on level of total cholesterol (relative to untreated control) in cholesterol fed-male rats at 75 mg/kg/day. The method in brief: as §1
Assay [23] deals with Rattus norvegicus. The assay can be described thus: Effect on level of apolipoprotein (Apo) AI (relative to untreated control) in cholesterol fed-male rats at 75 mg/kg/day. Summed up: as §2
The subject of assay [24] is Rattus norvegicus. As to the kind of experiment: Effect on level of high density lipoprotein cholesterol (relative to untreated control) in cholesterol fed-male rats at 75 mg/kg/day. Summed up:
as §1

For assay [25], the system named is Rattus norvegicus. The assay can be described thus: Effect on level of triglyceride in (relative to untreated control) in cholesterol fed-male rats at 75 mg/kg/day. Summed up: as §4
Assay [26] concerns Rattus norvegicus. As to the kind of experiment: Effect on level of total cholesterol (relative to untreated control) in cholesterol fed-male rats at 67 mg/kg/day. Summed up:
as §1

The test system of assay [27] is Rattus norvegicus. As to the kind of experiment: Effect on level of high density lipoprotein cholesterol (relative to untreated control) in cholesterol fed-male rats at 67 mg/kg/day. Summed up: as §1
Assay [28] deals with Rattus norvegicus. The assay can be described thus: Effect on level of apolipoprotein (Apo) AI (relative to untreated control) in cholesterol fed-male rats at 67 mg/kg/day. Summed up: as §2
The test system of assay [29] is Rattus norvegicus. As to the kind of experiment: Effect on level of triglyceride in (relative to untreated control) in cholesterol fed-male rats at 67 mg/kg/day. Summed up: as §4
The subject of assay [30] is Rattus norvegicus. As to the kind of experiment: Effect on change in body weight gain (relative to untreated control) in cholesterol fed-male rats at 67 mg/kg/day. The method in brief: as §3
In assay [31] the test system is Rattus norvegicus. As to the kind of experiment: Effect on level of triglyceride in (relative to untreated control) in cholesterol fed-male rats at 68 mg/kg/day. Summed up:
as §4

The subject of assay [32] is Rattus norvegicus. As to the kind of experiment: Effect on change in body weight gain (relative to untreated control) in cholesterol fed-male rats at 68 mg/kg/day. The method in brief: as §3
Assay [33] has as its system Rattus norvegicus. As to the kind of experiment: Effect on level of apolipoprotein (Apo) AI (relative to untreated control) in cholesterol fed-male rats at 68 mg/kg/day. The method in brief: as §2
Assay [34] concerns Rattus norvegicus. The assay can be described thus: Effect on level of high density lipoprotein cholesterol (relative to untreated control) in cholesterol fed-male rats at 68 mg/kg/day. The method in brief: as §1
Assay [35] has as its system Rattus norvegicus. The assay can be described thus: Effect on level of total cholesterol (relative to untreated control) in cholesterol fed-male rats at 68 mg/kg/day. Summed up:
as §1

The test system of assay [36] is Rattus norvegicus. The assay can be described thus: Effect on level of triglyceride in (relative to untreated control) in cholesterol fed-male rats at 51 mg/kg/day. Summed up: as §4
The subject of assay [37] is Rattus norvegicus. As to the kind of experiment: Effect on level of apolipoprotein (Apo) AI (relative to untreated control) in cholesterol fed-male rats at 51 mg/kg/day. The method in brief: as §2
Assay [38] deals with Rattus norvegicus. The assay can be described thus: Effect on change in body weight gain (relative to untreated control) in cholesterol fed-male rats at 51 mg/kg/day. Summed up: as §3
Assay [39] relates to Rattus norvegicus. As to the kind of experiment: Effect on level of total cholesterol (relative to untreated control) in cholesterol fed-male rats at 51 mg/kg/day. Summed up: as §1
In assay [40] the test system is Rattus norvegicus. As to the kind of experiment: Effect on level of high density lipoprotein cholesterol (relative to untreated control) in cholesterol fed-male rats at 51 mg/kg/day. The method in brief:
as §5

On to `COc1ccc(Cl)cc1/N=C(\S)NCCO`, for which the Activity in the assay with Rattus norvegicus [1] is 66%; in the assay on Rattus norvegicus [2], 30%; in the assay on Rattus norvegicus [3], -27%; in the assay on Rattus norvegicus [4], 106%; in the assay on Rattus norvegicus [5] it was -38%.
With `Cc1cccc(Cl)c1/N=C(\S)NCCO`, the Activity in the assay with Rattus norvegicus [6] is reported as -155%; in the assay with Rattus norvegicus [7], 8%; in the assay with Rattus norvegicus [8], -48%; with Rattus norvegicus [9], 23%; in the assay with Rattus norvegicus [10], -34%.
As to `COCC/N=C(\S)Nc1cc(Cl)ccc1C`, the Activity in the assay on Rattus norvegicus [11] is on record as 20%; in the assay on Rattus norvegicus [12] it was 33%; in the assay with Rattus norvegicus [13], -47%; with Rattus norvegicus [14], -3%; with Rattus norvegicus [15], 30%.
Take `Cc1ccc(Cl)cc1/N=C(\S)NCCCO`: the Activity in the assay with Rattus norvegicus [16] is -80%; with Rattus norvegicus [17], -63%; in the assay with Rattus norvegicus [18], 24%; with Rattus norvegicus [19], 82%; with Rattus norvegicus [20], 3%.
For `Cc1ccc(Cl)cc1/N=C(\S)N(C)CCO`, the Activity was -31% in the assay on Rattus norvegicus [21]; 29% in the assay on Rattus norvegicus [22]; 40% with Rattus norvegicus [23]; 100% in the assay with Rattus norvegicus [24]; -47% in the assay with Rattus norvegicus [25].
In the case of `Cc1ccc(Cl)cc1/N=C(\S)NC(C)(C)CO`, the Activity in the assay on Rattus norvegicus [1] was -13%; with Rattus norvegicus [2], 23%; in the assay on Rattus norvegicus [3], -15%; in the assay with Rattus norvegicus [4] it was 58%; in the assay with Rattus norvegicus [5], -23%.
Take `Cc1c(Cl)cccc1/N=C(\S)NCCO`: the Activity in the assay with Rattus norvegicus [26] is on record as 10%; in the assay with Rattus norvegicus [27], 63%; in the assay with Rattus norvegicus [28], 27%; in the assay with Rattus norvegicus [29] it was -16%; with Rattus norvegicus [30], -56%.
For `Cc1ccc(Cl)cc1N/C(S)=N/C[C@H](C)O`, the Activity in the assay with Rattus norvegicus [31] was -75%; in the assay on Rattus norvegicus [32] it was -68%; in the assay on Rattus norvegicus [33], 8%; with Rattus norvegicus [34] it was 33%; in the assay with Rattus norvegicus [35], 30%.
In the case of `Cc1ccccc1/N=C(\S)NCCO`, the Activity in the assay with Rattus norvegicus [36] is listed as -51%; with Rattus norvegicus [37], -18%; with Rattus norvegicus [38], -138%; in the assay on Rattus norvegicus [39] it was 66%; in the assay on Rattus norvegicus [40], 3%.

Values taken from ChEMBL document CHEMBL1144306, “1-Hydroxyalkyl-3-phenylthioureas as novel HDL-elevating agents” (2005).
